# Reference: ChEMBL document CHEMBL1629645 (Antimicrob Agents Chemother, 2009)
# The source made the active and inactive calls. The calls are words filed in the database; no cut-off is given here.
# Tests used:
# [1] = tested on: Staphylococcus aureus; assay: Antibacterial activity against methicillin-resistant Staphylococcus aureus ATCC 43300 infected in Albino guiena pig assessed as no. of culture-negative cage fluid samples at 75 mg/kg measured on day 10 postinfection; type: functional
# How it was run: (§1)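 Same guinea pig cage infection and intraperitoneal 4-day, twice-daily regimen. Cage fluid cultured on day 4 and day 10. Result is the number of cage fluid samples without detectable MRSA growth over the total cages per group.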
# [2] = tested on: Staphylococcus aureus; assay: Antibacterial activity against methicillin-resistant Staphylococcus aureus ATCC 43300 by macrodilution method; type: functional
# How it was run: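 Broth macrodilution MIC in Mueller-Hinton broth per CLSI. Inoculum 1 × 10^5 to 5 × 10^5 CFU/ml. Ten twofold drug dilutions, 18 h at 37°C without shaking. MIC is the lowest concentration with no visible growth. Triplicate.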
# [3] = tested on: Staphylococcus aureus; assay: Antibacterial activity against methicillin-resistant Staphylococcus aureus ATCC 43300 infected in Albino guiena pig assessed as cure rate at 75 mg/kg measured on day 4 postinfection; type: functional, organism-based; parameters: dose 75 mg/kg
# How it was run: (§2)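 Male albino guinea pigs, 550–600 g, with four subcutaneous perforated Teflon cages each. Cages infected with 2 × 10^4 CFU MRSA. Intraperitoneal treatment from 24 h post-infection, every 12 h for 4 days (8 doses), ≥3 animals per group. Explanted cages incubated in TSB at 37°C for 48 h, then plated. Cure is the share of cages without MRSA growth.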
# [4] = tested on: Staphylococcus aureus; assay: Antibacterial activity against methicillin-resistant Staphylococcus aureus ATCC 43300 infected in Albino guiena pig assessed as no. of culture-negative cage fluid samples at 25 mg/kg measured on day 10 postinfection; type: functional; how it was run: as §1
# [5] = Half life in cage fluid of Albino guiena pig at 75 mg/kg, ip; details: guinea pig
# [6] = tested on: Staphylococcus aureus; assay: Antibacterial activity against methicillin-resistant Staphylococcus aureus ATCC 43300 infected in Albino guiena pig assessed as decrease in planktonic bacterial counts in cage fluid at 50 mg/kg after measured on day 10 postinfection; type: functional
# How it was run: (§3)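 Guinea pig subcutaneous cage model infected with 2 × 10^4 CFU MRSA. Intraperitoneal dosing every 12 h for 4 days, starting day 1. Cage-fluid CFU counted on day 1, day 4 (before last dose) and day 10. Δlog10 CFU/ml is day 4 or day 10 minus day 1. Quantification limit 1,000 CFU/ml; negatives set to 3 log10. Median and IQR.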
# [7] = tested on: Staphylococcus aureus; assay: Antibacterial activity against methicillin-resistant Staphylococcus aureus ATCC 43300 infected in Albino guiena pig assessed as cure rate at 50 mg/kg measured on day 4 postinfection; type: functional, organism-based; parameters: dose 50 mg/kg; how it was run: as §2
# [8] = Tmax in cage fluid of Albino guiena pig at 75 mg/kg, ip; type: ADME, organism-based, Cavia porcellus; parameters: dose 75 mg/kg, route intraperitoneal; details: guinea pig
# How it was run: (§4)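 Noninfected male albino guinea pigs (550–600 g) carrying subcutaneous Teflon cages, verified sterile, received one intraperitoneal dose. Cage fluid was aspirated at 1–24 h, two cages per animal, three animals per dose, centrifuged and stored at −20°C. Levels were read by agar diffusion bioassay (S. aureus ATCC 29213; standards in 31% guinea pig serum; limit 1.25 µg/ml). Per-animal parameters are given as mean ± SD; Cmin is the 12 h trough.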
# [9] = tested on: Staphylococcus aureus; assay: Antibacterial activity against methicillin-resistant Staphylococcus aureus ATCC 43300 infected in Albino guiena pig assessed as decrease in planktonic bacterial counts in cage fluid at 75 mg/kg after measured on day 10 postinfection; type: functional; how it was run: as §3
# [10] = tested on: Staphylococcus aureus; assay: Antibacterial activity against methicillin-resistant Staphylococcus aureus ATCC 43300 infected in Albino guiena pig assessed as decrease in planktonic bacterial counts in cage fluid at 50 mg/kg measured on day 4 postinfection; type: functional; how it was run: as §3
# [11] = tested on: Staphylococcus aureus; assay: Antibacterial activity against methicillin-resistant Staphylococcus aureus ATCC 43300 infected in Albino guiena pig assessed as no. of culture-negative cage fluid samples at 25 mg/kg measured on day 4 postinfection; type: functional; how it was run: as §1
# [12] = tested on: Staphylococcus aureus; assay: Antibacterial activity against methicillin-resistant Staphylococcus aureus ATCC 43300 infected in Albino guiena pig assessed as decrease in planktonic bacterial counts in cage fluid at 25 mg/kg measured on day 4 postinfection; type: functional; how it was run: as §3
# [13] = tested on: Staphylococcus aureus; assay: Antibacterial activity against methicillin-resistant Staphylococcus aureus ATCC 43300 during logarithmic growth phase by macrodilution method; type: functional
# [14] = Cmax in cage fluid of Albino guiena pig at 50 mg/kg, ip after 3 hrs; type: ADME, organism-based, Cavia porcellus, Interstitial fluid; parameters: dose 50 mg/kg, route intraperitoneal; details: guinea pig; how it was run: as §4
# [15] = AUC (0 to 24 hrs) in cage fluid of Albino guiena pig at 75 mg/kg, ip; type: ADME, organism-based, Cavia porcellus; parameters: time < 24 hr, dose 75 mg/kg, route intraperitoneal; details: guinea pig
# [16] = Cmin in cage fluid of Albino guiena pig at 50 mg/kg, ip after 12 hrs; type: ADME, organism-based, Cavia porcellus; parameters: dose 50 mg/kg, route intraperitoneal; details: guinea pig, read-out: Cmin; how it was run: as §4
# [17] = Half life in cage fluid of Albino guiena pig at 25 mg/kg, ip; details: guinea pig
# [18] = Cmax in cage fluid of Albino guiena pig at 75 mg/kg, ip after 3 hrs; type: ADME, organism-based, Cavia porcellus, Interstitial fluid; parameters: dose 75 mg/kg, route intraperitoneal; details: guinea pig; how it was run: as §4
# [19] = Cmin in cage fluid of Albino guiena pig at 75 mg/kg, ip after 12 hrs; type: ADME, organism-based, Cavia porcellus; parameters: dose 75 mg/kg, route intraperitoneal; details: guinea pig, read-out: Cmin; how it was run: as §4
# [20] = tested on: Staphylococcus aureus; assay: Antibacterial activity against methicillin-resistant Staphylococcus aureus ATCC 43300 infected in Albino guiena pig assessed as no. of culture-negative cage fluid samples at 75 mg/kg measured on day 4 postinfection; type: functional; how it was run: as §1
# [21] = tested on: Staphylococcus aureus; assay: Antibacterial activity against 1 x10'6 to 5 x10^6 CFU/ml methicillin-resistant Staphylococcus aureus ATCC 43300 assessed as effect on bacterial count at MIC after 24 hrs by time kill study; type: functional, organism-based
# How it was run: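 MRSA inoculum of 1 × 10^6 to 5 × 10^6 CFU/ml in 10 ml Mueller-Hinton broth. Drug at 1× and 4× MIC; drug-free growth control. Incubated at 37°C. Aliquots plated on Mueller-Hinton agar at 0, 6 and 24 h. Quantification limit 200 CFU/ml. Mean log10 CFU/ml reduction ± SD.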
# [22] = tested on: Staphylococcus aureus; assay: Antibacterial activity against methicillin-resistant Staphylococcus aureus ATCC 43300 infected in Albino guiena pig assessed as inhibition of bacterial growth in cage fluid at 75 mg/kg measured on day 10 postinfection compared to the bacterial growth on day 1; type: functional, organism-based; parameters: dose 75 mg/kg; how it was run: as §3
# [23] = tested on: Staphylococcus aureus; assay: Antibacterial activity against methicillin-resistant Staphylococcus aureus ATCC 43300 during stationary growth phase by macrodilution method; type: functional
# [24] = tested on: Staphylococcus aureus; assay: Antibacterial activity against methicillin-resistant Staphylococcus aureus ATCC 43300 infected in Albino guiena pig assessed as no. of culture-negative cage fluid samples at 50 mg/kg measured on day 10 postinfection; type: functional; how it was run: as §1
# [25] = tested on: Staphylococcus aureus; assay: Antibacterial activity against methicillin-resistant Staphylococcus aureus ATCC 43300 infected in Albino guiena pig assessed as no. of culture-negative cage fluid samples at 50 mg/kg measured on day 4 postinfection; type: functional; how it was run: as §1
# [26] = tested on: Staphylococcus aureus; assay: Antibacterial activity against methicillin-resistant Staphylococcus aureus ATCC 43300 infected in Albino guiena pig assessed as cure rate at 25 mg/kg measured on day 10 postinfection; type: functional, organism-based; parameters: dose 25 mg/kg; how it was run: as §2
# [27] = AUC (0 to 24 hrs) in cage fluid of Albino guiena pig at 25 mg/kg, ip; type: ADME, organism-based, Cavia porcellus; parameters: time < 24 hr, dose 25 mg/kg, route intraperitoneal; details: guinea pig
# [28] = tested on: Staphylococcus aureus; assay: Antibacterial activity against methicillin-resistant Staphylococcus aureus ATCC 43300 infected in Albino guiena pig assessed as decrease in planktonic bacterial counts in cage fluid at 75 mg/kg measured on day 4 postinfection; type: functional; how it was run: as §3
# [29] = Tmax in cage fluid of Albino guiena pig at 25 mg/kg, ip; type: ADME, organism-based, Cavia porcellus; parameters: dose 25 mg/kg, route intraperitoneal; details: guinea pig; how it was run: as §4
# [30] = Tmax in cage fluid of Albino guiena pig at 50 mg/kg, ip; type: ADME, organism-based, Cavia porcellus; parameters: dose 50 mg/kg, route intraperitoneal; details: guinea pig; how it was run: as §4
# [31] = Half life in cage fluid of Albino guiena pig at 50 mg/kg, ip; details: guinea pig
# [32] = Cmax in cage fluid of Albino guiena pig at 25 mg/kg, ip after 3 hrs; type: ADME, organism-based, Cavia porcellus, Interstitial fluid; parameters: dose 25 mg/kg, route intraperitoneal; details: guinea pig; how it was run: as §4
# [33] = Cmin in cage fluid of Albino guiena pig at 25 mg/kg, ip after 12 hrs; type: ADME, organism-based, Cavia porcellus; parameters: dose 25 mg/kg, route intraperitoneal; details: guinea pig, read-out: Cmin; how it was run: as §4
# [34] = AUC (0 to 24 hrs) in cage fluid of Albino guiena pig at 50 mg/kg, ip; type: ADME, organism-based, Cavia porcellus; parameters: time < 24 hr, dose 50 mg/kg, route intraperitoneal; details: guinea pig
smiles,measurement,setting,value
CC(=O)NC[C@H]1CN(c2ccc(N3CCOCC3)c(F)c2)C(=O)O1 [LINEZOLID],Activity,[1],17%
same,MIC,[2],2.5 µg/mL
same,Activity,[3],inactive
same,Activity,[4],0%
same,half-life,[5],2.6 h
same,log10CFU/ml,[6],7.1
same,Activity,[7],inactive
same,Tmax,[8],2.8 h
same,log10CFU/ml,[9],4.5
same,log10CFU/ml,[10],5.1
same,Activity,[11],8%
same,log10CFU/ml,[12],4.5
same,MBC,[13],> 20 µg/mL
same,Cmax,[14],12700 ng/mL
same,AUC(0-t) at 24 h,[15],126 µg·h/mL
same,concentration at 12 h,[16],3700 ng/mL
same,half-life,[17],6.8 h
same,Cmax,[18],18100 ng/mL
same,concentration at 12 h,[19],2500 ng/mL
same,Activity,[20],25%
same,Activity,[21],inactive
same,Activity,[22],Active
same,MBC,[23],> 20 µg/mL
same,Activity,[24],0%
same,Activity,[25],17%
same,Activity,[26],inactive
same,AUC(0-t) at 24 h,[27],87.8 µg·h/mL
same,log10CFU/ml,[28],4.6
same,Tmax,[29],3 h
same,Tmax,[30],3.3 h
same,half-life,[31],3.5 h
same,Cmax,[32],6800 ng/mL
same,concentration at 12 h,[33],3000 ng/mL
same,AUC(0-t) at 24 h,[34],119 µg·h/mL
